Screening data from PubChem.
VLA-4 inh: inhibition in human VLA-4 binding assay, primary screen, VLA-4 allosteric modulator project, MLPCN library, flow cytometry, VLA-4 expressing cells | AID 2557, 2010 | ligand binding flow cytometry | Integrin alpha-4 (Homo sapiens), P13612 | inhibition, % (about 7 µM as worked out from the volumes in the protocol) | 330,000 tested, 0.2% active; in the data active means inhibition above about 50%
procasp7 counter: procaspase-7 activators, primary screen, counter-screen for procaspase-3 activator project, biochemical, absorbance, HTS, human; Caspase-7 (Homo sapiens), P55210; recombinant procaspase-7, Ac-DEVD-pNA absorbance 405 nm; D23A/D198A/D206A triple mutant, cannot self-cleave; scale: DMSO 0, 5 µM enzyme 100; activation, % at 8.5 µM; 330,000 tested, 0.093% active; AID 463210, 2010;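 active means percent activation above the screen-wide mean plus 3 SD, cut at about 25% in these data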
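Assay system – Uncleavable procaspase-7 mutant enzyme · Quantity – 2 µM procaspase-7 mutant as dispensed · Times – 1 h preincubation, 2 h reaction · Dosing – single nominal 8.5 µM compound dose, 0.8% DMSO final · Buffer or medium – Zinc-free 50 mM HEPES buffer, pH 7.4, with NaCl and Triton X-100 · Detection – Epi-absorbance of released pNA at 405 nm, two timepoints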
GRK2 inh: compounds blocking aptamer binding on GRK2 – biochemical, human GRK2, bead flow cytometry, HTS, primary screen. Beta-adrenergic receptor kinase 1 (Homo sapiens), P25098. FAM-aptamer displacement from GRK2. inhibition of aptamer binding, % at 10 µM. 330,000 tested, 0.59% active;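 active means inhibition of aptamer binding above 40%, roughly 3 SD of noise, on plates passing a quality check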;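 further: median bead fluorescence of bound FAM aptamer so fluorescent compounds give negative values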
procasp3 activ: activators of human procaspase-3 D3A mutant, primary screen, biochemical, absorbance, PC-3 D3A mutant, single concentration; Caspase-3 (Homo sapiens), P42574; recombinant procaspase-3 D3A, Ac-DEVD-pNA absorbance 405 nm; activation, % at 8.5 µM; 330,000 tested, 0.11% active; AID 463141, 2010;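 active means activation above the mean of all tested compounds plus 3 SD, cut at about 21% in these data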;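 further: 0% = DMSO alone and 100% = DMSO wells spiked with extra 5 µM PC-3 D3A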
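assay system = Procaspase-3 D3A mutant | signal = absorbance at 405 nm, 0 and 120 min | times = 1 h preincubation plus 2 h reaction at 25 °C | repeats = single replicate | read-out = % activation between DMSO and enzyme-spiked controls | medium = Zinc-free HEPES saline buffer with Triton X-100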
Hep lipid drop: inhibitors of hepatocyte lipid droplet formation, primary screen, imaging, high-throughput imaging, BODIPY stain; AML12 mouse hepatocytes, oleate lipid droplets; inhibition, % at 6.5 µM; 240,000 tested, 0.4% active;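 active means lipid droplet intensity inhibited by at least 50%, with more than 500 cells counted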
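Material: mouse AML12 hepatocyte cell line, fixed after treatment; Timing: compound with oleate, overnight; Technique: high-content imaging of BODIPY-stained droplets and DAPI nuclei; Probe or stimulus: oleate, 100 µM final; Dosing: compound at 6.5 µM only.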
JMJD2C inh: inhibitors of GASC-1 histone demethylase, primary screen, biochemical, fluorescence, DELFIA europium | Lysine-specific demethylase 4C (Homo sapiens), Q9H3R0 | GST-JMJD2C(1-420) H3K9me3 demethylation | inhibition, % at 2.35 µM | 330,000 tested, 0.069% active;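 active means more than half of a compound's replicate wells show inhibition beyond 50%, single wells judged on their own value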;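 further: signal counts dimethyl H3K9 product captured on neutravidin plate; 0% = median of DMSO wells and 100% = 0.3 times that DMSO median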
Target sequence (Q9H3R0 1-420 limits assumed): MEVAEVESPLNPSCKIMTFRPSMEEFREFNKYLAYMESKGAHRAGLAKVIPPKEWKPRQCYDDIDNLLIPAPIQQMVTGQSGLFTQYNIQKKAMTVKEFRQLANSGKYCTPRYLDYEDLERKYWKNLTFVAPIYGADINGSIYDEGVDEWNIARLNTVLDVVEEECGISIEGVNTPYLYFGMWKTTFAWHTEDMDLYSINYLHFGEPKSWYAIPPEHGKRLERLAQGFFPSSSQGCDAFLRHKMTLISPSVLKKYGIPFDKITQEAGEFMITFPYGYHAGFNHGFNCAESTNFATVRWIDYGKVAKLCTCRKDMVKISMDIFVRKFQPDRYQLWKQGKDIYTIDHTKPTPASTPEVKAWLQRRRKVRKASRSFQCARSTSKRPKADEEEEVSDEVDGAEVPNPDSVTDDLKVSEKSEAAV
GRK2 CP1: GRK2 aptamer-displacing inhibitors, retest, confirmation, biochemical, cherry pick 1, bead flow cytometry. shares compounds with GRK2 inh. aptamer displacement, % at 10 µM. 2,000 tested, 4% active. bead-bound GRK2, FAM-aptamer displacement. AID 504451, 2011;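 active means aptamer displacement above 40%, near three times the noise of non-fluorescent compounds, on plates passing quality checks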;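 further: negative values mostly reflect intrinsic compound fluorescence rather than true enhancement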
FAM quench CP1: aptamer fluorescence quenching in GRK2 counter-screen | shares compounds with GRK2 inh | Carboxyfluorescein RNA aptamer on beads, flow cytometry quenching; stronger effect = lower value | fluorescence response (% of DMSO), % at 10 µM | 2,000 tested, under 10 active | AID 504580;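 active means compounds that quench the bead-bound fluorescent RNA probe, cutting fluorescence to under half of the solvent control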;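 further: counterscreen run without GRK2 so only probe quenching by compound is measured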
GRK2 CP2: GRK2 aptamer-displacing inhibitors, hit retest, confirmation, biochemical, cherry pick 2, bead flow cytometry. 360 tested, under 10 active. inhibition of aptamer binding, % at 10 µM. bead-bound GRK2, FAM-aptamer displacement. shares compounds with GRK2 inh;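 active means inhibition of aptamer binding above 40%, about triple the noise seen with nonglowing compounds, on plates passing quality control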;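 further: negative values mostly come from compounds that fluoresce themselves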
FAM quench SP: quenches fluorescent RNA aptamer, GRK2 hit artifact; shares compounds with GRK2 inh; fluorescence response vs DMSO, % at 10 µM; AID 588494; 360 tested, under 10 active; carboxyfluorescein RNA aptamer beads, flow cytometry quenching; stronger effect = lower value;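 active means response vs DMSO under 50%, meaning signal dropped by over half, treated as fluorescence quencher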;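 further: labelled aptamer on streptavidin beads without GRK2 as a quench counter-screen; 100% = bead fluorescence of DMSO wells and lower means quenching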
Starred values were filed as active, the others as inactive; x = no result given. Compounds with a hit are over-represented: about 1.3% of the library has one in this group of screens.

SMILES	VLA-4 inh	procasp7 counter	GRK2 inh	procasp3 activ	Hep lipid drop	JMJD2C inh	GRK2 CP1	FAM quench CP1	others
O=C(CN(c1cccc(Cl)c1)S(=O)(=O)c1ccc(Cl)cc1)NCc1ccccn1	-7	2	0	-2	-14	10	x	x
Cc1cccc(C(=O)N2CCN(c3ccccn3)CC2)c1	-8	3	75*	1	-30	11	0	95
Cc1cc(C)cc(C(=O)N2CCN(c3ccccn3)CC2)c1	8	5	3	0	3	-4	-4	99
O=C(N/N=C/c1cccnc1)c1cc(O)c(O)c(O)c1	3	-27	44*	-28	-9	7	-9	99
Cn1c(SCc2nnc(-c3ccccc3Br)o2)nc2sc3c(c2c1=O)CCC3	3	10	0	0	x	-6	x	x	GRK2 CP2=23;FAM quench SP=100
CCOCc1cnc(C)nc1NCC(=O)c1c(C)[nH]c2ccccc12	1	10	56*	-10	x	1	-1	100
Cc1cc(C)cc(OCC(=O)OCC(=O)c2cc(C)n(C3CC3)c2C)c1	4	-6	39	2	-1	7	7	101
CCCCNC(=O)c1nn2c(C(F)(F)F)cc(-c3ccccc3)nc2c1Br	1	x	2	x	x	-7	x	x
COc1ccccc1-c1nnc(SCC(=O)NC2CC2)n1C	12	-15	86*	1	x	7	3	96
C=CCc1c(C)nc(-c2ccccc2)nc1Nc1ccc(O)cc1	10	-7	100*	2	-4	-1	x	x	GRK2 CP2=-7;FAM quench SP=100
CN=C1N(C)C[C@@H]2[C@@H]3C(=O)N(Cc4ccccc4)C(=O)[C@@H]3[C@](Cc3ccccc3)(C(=O)OC)N12	x	-1	3	5	x	x	x	x
CC(=O)c1c(C)[nH]c(C(=O)COC(=O)c2c(C)noc2C)c1C	9	6	0	2	x	0	x	x
O=C(Nc1cc([N+](=O)[O-])ccc1O)c1cccc(NC(=O)c2ccco2)c1	-3	-9	78*	-7	-8	32	1	103
CCC(C)NC(=O)NC(=O)CSc1nnc(-c2ccccc2F)n1C1CC1 (stereo unspecified)	1	0	49*	9	2	3	1	106
CCc1ccc(-c2cc(C)no2)cc1S(=O)(=O)NCCc1ccccc1	9	2	2	8	-46	-17	x	x
Cc1ccc(-c2cc(C(=O)N(C)CC(=O)Nc3ccccc3Br)c3ccccc3n2)o1	0	-10	0	-15	x	4	x	x
CCOc1cccc(-c2c(C(=O)N/N=C/c3ccc(C)s3)nnn2-c2nonc2N)c1	0	-4	5	-1	9	6	x	x
COc1ccc(CNC(=O)c2cccc(NC(=O)c3ccccc3)c2)cc1	24	-5	2	5	5	-6	3	104
